According to ChEMBL document CHEMBL4152329, “Benzofuran hydrazones as potential scaffold in the development of multifunctional drugs: Synthesis and evaluation of antioxidant, photoprotective and antiproliferative activity” (Eur J Med Chem, 2018):

Legend:
[1] = Antioxidant activity assessed as DPPH free radical scavenging activity by measuring trolox equivalent by spectrophotometric analysis; format: functional
Summary of the method: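 Diluted compound solution (0.750 mL) added to 1.5 mL methanolic DPPH. Absorbance decrease read at 517 nm. Blank was DPPH plus methanol. Inhibition % = [(AB−As)/AB]×100. Trolox calibration curve used as standard.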

[2] = Antioxidant activity assessed as ferric ion reducing activity by measuring trolox equivalents after 10 mins by FRAP assay; format: functional
Summary of the method: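 Reagent made fresh: 0.1 M acetate buffer pH 3.6, 10 mM TPTZ in 40 mM HCl and 20 mM FeCl3 at 10:1:1 (v/v/v). Diluted sample (0.1 mL) added to 1.9 mL reagent; solvent used for blank. Absorbance at 593 nm after 10 min, increase taken over blank. Expressed as Trolox activity from calibration curve.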

[3] = Antioxidant activity assessed as AAPH-induced radical scavenging activity by measuring trolox equivalents for oxygen radical absorbance capacity measured at 5 mins intervals up to 30 mins by ORAC-FL assay; format: functional
Summary of the method: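 Fluorescein (85 nM) as target, AAPH as peroxyl radical generator, 0.2 mL final volume. Compounds dissolved in methanol and diluted in phosphate buffer pH 7.4. Fluorescence read at ex 485/em 538 nm, 37 °C, every 5 min up to 30 min after AAPH. Value from difference in areas under fluorescein decay curves, blank vs sample. Trolox calibration 40–240 µM; µmol TE per gram compound.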

[4] = Antiproliferative activity against human Colo38 cells after 7 days by Coulter counter method; format: functional, cell-based; details: 168 h
Summary of the method: (§1)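 RPMI 1640 with 10% FBS, penicillin, streptomycin and 2 mM glutamine, pH 7.2, 37 °C, 5% CO2. Stocks 20 mM in MeOH/DMSO 10%, diluted in MeOH, added at serial dilutions. Cells suspended in physiological solution and counted by Coulter counter. IC50 = 50% growth inhibition while untreated cells in log phase. Untreated cells as negative control on every plate.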

[5] = tested on: K562; assay: Antiproliferative activity against human K562 cells after 7 days by Coulter counter method; format: functional, cell-based; details: K562, 168 h; summary of the method: as §1
[6] = UV filtering activity of the compound assessed as maximum absorption wavelength; format: functional
Summary of the method: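 UV absorption spectrum recorded in methanol at 0.000034 (± 0.0000033) M; wavelength of maximum absorption taken, together with molar extinction coefficient.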

[7] = UV filtering activity of the compound assessed as wavelength at which the integral of the spectral absorbance curve reaches 90% of area under the curve from 290 to 400 nm; format: functional
Summary of the method: (§2)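 Spectra recorded on methanolic solutions at 0.000034 (± 0.0000033) M. Absorbance converted to transmittance by A(λ) = −Log[T(λ)], and SPF, UVA/UVB ratio, UVAPF and critical wavelength derived from the transmittance spectrum. Method adapted from the official in vitro SPF method; UVAPF per ISO-24443. PBSA served as reference.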

[8] = UV filtering activity of the compound assessed as solar protection factor relative to control; format: functional; summary of the method: as §2
[9] = UV filtering activity of the compound assessed as UVA/UVB ratio; format: functional; summary of the method: as §2
[10] = UV filtering activity of the compound assessed as UVA protection factor value relative to control; format: functional; summary of the method: as §2
[11] = tested on: K562; assay: Induction of erythroid differentiation on human K562 cells after 5 days by benzidine staining-based assay; format: functional
Summary of the method: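 K562 cells treated in culture, then scored for erythroid differentiation by benzidine staining with 0.2% benzidine in 5 M glacial acetic acid and 10% H2O2. Assayed after 5, 6 and 7 days of treatment; value given as percentage of differentiated cells.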

| Structure (SMILES) | Activity [1] | Activity [2] [µmolequiv/g] | Activity [3] [µmolequiv/g] | IC50 [4] [µM] | IC50 [5] [µM] | Activity [6] [nm] | Activity [7] [nm] | SPF [8] | Ratio [9] | UVAPF [10] | Activity [11] [%] |
| --- | --- | --- | --- | --- | --- | --- | --- | --- | --- | --- | --- |
| O=C(N/N=C/c1ccc(O)c(O)c1O)c1cc2ccccc2o1 | 9210 µmolequiv/g | 13200 | 5260 | 6.48 | 6 | 336 | 353 | 7.58 | 0.85 | 2.45 | – |
| COc1cc(/C=N/NC(=O)c2cc3ccccc3o2)ccc1O | 101 µmolequiv/g | 3100 | 10900 | 49 | 5.6 | 334 | 371 | 3.36 | 2.33 | 5.57 | 5 |
| O=C(N/N=C/c1cc(Cl)ccc1O)c1cc2ccccc2o1 | Below limit of detection | 46.3 | – | 2.02 | 3.7 | 310 | 357 | 5.78 | 1.14 | 2.89 | – |
| O=C(N/N=C/c1cc(O)ccc1O)c1cc2ccccc2o1 | 6200 µmolequiv/g | 6970 | 19000 | 6.26 | 36.8 | 306 | 366 | 2.18 | 1.33 | 2.38 | – |
| O=C(N/N=C/c1c(O)ccc2ccccc12)c1cc2ccccc2o1 | 132 µmolequiv/g | 132 | – | 3.01 | 4.5 | 329 | 359 | 8.82 | 0.39 | 2.85 | – |
| O=C(N/N=C/c1c(O)cc(O)cc1O)c1cc2ccccc2o1 | 1140 µmolequiv/g | 4020 | 3560 | 24.4 | 64 | 345 | 366 | 1.99 | 1.32 | 2.02 | – |
| O=S(=O)(O)c1ccc2[nH]c(-c3ccccc3)nc2c1 | – | – | – | – | – | 302 | 394 | 1.68 | 1.27 | 5.1 | – |
| O=C(N/N=C/c1ccc(O)cc1)c1cc2ccccc2o1 | 45.8 µmolequiv/g | 2290 | 26100 | 39.4 | 79.9 | 328 | 322 | 3.4 | 0.29 | 1.03 | – |
| CCN(CC)c1ccc(/C=N/NC(=O)c2cc3ccccc3o2)c(O)c1 | 1010 µmolequiv/g | 4150 | 22100 | 0.44 | 0.52 | 381 | 387 | 2.59 | 1.29 | 3.6 | – |
| O=C(N/N=C/c1cccc(O)c1)c1cc2ccccc2o1 | 76.7 µmolequiv/g | 1670 | 6790 | 6.2 | 52.4 | 314 | 353 | 7.58 | 0.85 | 2.45 | – |
| O=C(N/N=C/c1ccc(O)cc1O)c1cc2ccccc2o1 | 149 µmolequiv/g | 1210 | 9380 | 0.57 | 4.3 | 343 | 342 | 10.2 | 0.26 | 1.5 | 5 |
